# Test results from PubChem BioAssay AID638 (SRMLSC, 2007).
# Among all 1,300 compounds or so, about 65 (5%) were called active.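 Rule for the calls: active = growth inhibition reaching a set limit at one or more tested doses; inactive = the rest.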 Only a sample is shown. Entries with a potency or affinity are not part of this list.
# Experiment: wild-type E. coli BW25113 antibacterial activity – OD615, dose response (AID 638)
# Details: at 100 µM (top of the series) unless noted
# In short: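 Assay system: E. coli BW25113 wild type. Doses: compound concentration series. Timing: 20 h compound exposure, 37 °C. Technique: OD615 absorbance. Medium: LB broth containing kanamycin at 50 µg/mL. Benchmarks: chloramphenicol at 30 µM final as inhibition control. Measure: IC50 from 4-parameter logistic, bounds fixed 0–100%.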
row,Structure (SMILES),growth inhibition
1,COc1ccc(Cl)cc1N1CCN(CCNC(=O)Nc2ccccc2C)CC1,-2.62% (inactive)
2,Cc1cccc(N2C(N)=C(C#N)C(C#N)(C#N)C2c2ccccc2)c1 (stereo not given),-0.76% (inactive)
3,CCSc1nnc(NC(=O)c2nc(-c3ccccc3)n(-c3ccccc3)n2)s1,-4.83% (inactive)
4,CC1=C(C(=O)OCC(C)C)C(c2cc3c(cc2Br)OCO3)NC(=O)N1C (stereo not given),12.5% (inactive)
5,Cc1ccc(Cn2ccc(NC(=O)c3cc(CC(C)C)on3)n2)cc1,0.62% (inactive)
6,CCc1nnc(NC(=O)c2cccc(C(=O)Nc3nnc(CC)s3)n2)s1,9.58% (inactive)
7,CC1=CCC(COC(=O)Nc2ccccc2)CC1 (stereo not given),10.3% (inactive)
8,COc1ccc(C)cc1NC(=O)CSc1nnc(COc2ccccc2)n1Cc1ccco1,0.64% (inactive)
9,O=C(NCc1ccco1)C(c1cccs1)N(C(=O)C1COc2ccccc2O1)c1cccc(O)c1 (stereo not given),1.03% (inactive)
10,CCOC(=O)c1cn(CC)c2cc(N3CCSCC3)c(F)cc2c1=O,10.1% (inactive)
11,CCN(CC)S(=O)(=O)c1ccc2[nH]cc(C(=O)NCCC3=CCCCC3)c(=O)c2c1,-6.85% (inactive)
12,COC(=O)c1ccsc1NC(=O)CN1CCN(c2ccc(F)cc2)CC1,-9.19% (inactive)
13,Cn1c(=O)c2c(SCc3cccnc3)nc(CC(C)(C)C)nc2n(C)c1=O,1.92% (inactive)
14,CN(c1ccccc1C(=O)Nc1ccc(S(=O)(=O)N2CCCCC2)cc1)S(C)(=O)=O,-1.44% (inactive)
15,O=C(Nc1nnc(-c2ccc(F)cc2)o1)c1ccco1,1.59% (inactive)
16,O=C(COc1ccc2ccccc2c1Br)N1CCN(c2ccccn2)CC1,-12.5% (inactive)
17,CCOC(=O)C1CN(c2cc3c(cc2F)c(=O)c(C(=O)O)cn3CC)OC1C(=O)OCC (stereo not given),3.92% (inactive)
18,COc1ccc(CNC(=O)c2cc(-c3ccccc3OC)on2)cc1,10.6% (inactive)
19,N#Cc1nc(Cc2cccc3ccccc23)oc1NCc1ccc(F)cc1,20% (active)
20,Cc1ccccc1CSc1nc2n(n1)C(c1cccs1)C1=C(CCCC1=O)N2 (stereo not given),-14.8% (inactive)

row,Structure (SMILES),growth inhibition
1,COc1ccc(-c2noc(Cc3ccc(Cl)cc3)n2)cc1OC,7.9% (inactive)
2,COc1ccccc1-c1cc(C(=O)NCc2ccc(F)cc2)no1,-0.01% (inactive)
3,c1ccc(-c2nc(CSc3nnc(-c4cccs4)o3)cs2)cc1,-5.14% (inactive)
4,CCCn1c(CNc2ccc(Br)cc2)nc2ccccc21,7.8% (inactive)
5,C=CCn1c(SCC(O)Cn2c3ccccc3c3ccccc32)nnc1-c1ccco1 (stereo not given),-9.43% (inactive)
6,N#Cc1nc(Cc2cccc3ccccc23)oc1NCCCn1ccnc1,2.47% (inactive)
7,O=C(Nc1ccc2c(c1)CCC2)C1COc2ccccc2O1 (stereo not given),7.62% (inactive)
8,Cc1ccc(-c2nnc3sc(CCc4ccccc4)nn23)cc1,9.95% (inactive)
9,CCOc1ccccc1N1CCN(C(=O)Nc2ccc(F)c(Cl)c2)CC1,-9.1% (inactive)
10,Cc1nc2c(C(=O)NCCC3=CCCCC3)c[nH]n2c(=O)c1Cl,5.42% (inactive)
11,CCCc1cc(C(=O)Nc2cccc(Cl)c2)no1,12.5% (inactive)
12,CCOc1ccc(S(=O)(=O)Nc2cccc(Cl)c2)cc1,20% (active)
13,c1ccc(N2CCN(c3ncnc4c3oc3ccccc34)CC2)cc1,-9.68% (inactive)
14,COCc1cc(C)nc2sc3c(=O)oc(C)nc3c12,10.4% (inactive)
15,CC1CCC(C(C)C)C(OC(=O)COC(=O)c2ccc(=O)[nH]c2)C1 (stereo not given),1.53% (inactive)
16,N#Cc1nc(Cc2ccccc2)oc1NCc1ccccc1Cl,14.5% (inactive)
17,COc1cc(NS(=O)(=O)c2ccc(Br)cc2)c(OC)cc1NC(=O)c1ccco1,-12% (inactive)
18,O=C(Nc1ccc(N2CCN(C(=O)c3ccco3)CC2)c(Cl)c1)c1cccs1,-1.45% (inactive)
19,CC1CCCCC1n1c(=S)[nH]c2ccccc2c1=O (stereo not given),-0.57% (inactive)
20,CC(=Nc1ccc(O)cc1)c1sc2ccccc2c1O,-1.71% (inactive)

row,Structure (SMILES),growth inhibition
1,CC1CCN(c2nc3ccccc3nc2C(C#N)S(=O)(=O)c2ccccc2)CC1 (stereo not given),-11.4% (inactive)
2,COc1cccc(N2CC(C(=O)Nc3ccc(C(=O)OC(C)C)cc3)CC2=O)c1 (stereo not given),5.31% (inactive)
3,Cc1cc(Nc2ccccc2)nc(-c2ccccc2O)n1,-4.57% (inactive)
4,C=C(C)Cn1c(N2CCC(Cc3ccccc3)CC2)nc2c1c(=O)[nH]c(=O)n2C,-2.32% (inactive)
5,CCc1nc(N2CCCCC2)c2oc3ccccc3c2n1,-1.03% (inactive)
6,CC(C)OCCCNc1ncnc2c1[nH]c1ccccc12,8.07% (inactive)
7,Cc1ccc(-c2csc3ncnc(Sc4nnc(CN5CCCCCC5=O)o4)c23)cc1,5.4% (inactive)
8,CCCCCn1c(N2CCC(Cc3ccccc3)CC2)nc2c1c(=O)[nH]c(=O)n2C,-11.3% (inactive)
9,O=C(Nc1ccc(Cl)cc1)N(Cc1cccs1)Cc1cccs1,-8.41% (inactive)
10,COc1ccc(S(=O)(=O)Nc2ccc(S(=O)(=O)N3CCCCC3)cc2)cc1,-5.18% (inactive)
11,CCn1c(Cn2nnc(-c3ccccc3)n2)nnc1SCc1ccc(Cl)c(Cl)c1,-0.33% (inactive)
12,Cc1cccc(Nc2nc(-c3ccccn3)cs2)n1,4.37% (inactive)
13,COC(=O)c1ccc(NC(=O)CN2CCN(c3cccc(Cl)c3)CC2)cc1,-2.21% (inactive)
14,CSc1nc2ccc(NS(=O)(=O)c3ccc4c(c3)OCCO4)cc2s1,-7.17% (inactive)
15,O=C(Nc1nnc(-c2ccc(Cl)cc2)o1)c1ccccc1Br,5.98% [at 50 µM] (inactive)
16,CCOc1ccc2[nH]c3c(N4CCN(c5ccccn5)CC4)ncnc3c2c1,-8.17% (inactive)
17,COC(=O)c1c(NC(=O)CCc2ccc(C)o2)sc(C)c1C,3.59% (inactive)
18,CCCOc1ccc(C2C(C(=O)c3ccc(C)o3)=C(O)C(=O)N2Cc2cccnc2)cc1 (stereo not given),6.33% (inactive)
19,O=C(Nc1ccc(S(=O)(=O)N2CCCc3ccccc32)cc1)C1CCCO1 (stereo not given),-2.99% (inactive)
20,CCCCOc1ccc(S(=O)(=O)N2CCCCCC2)cc1,6.59% (inactive)
